# Active and inactive are the calls of the source. No cut-off for these calls is given here.
# What was measured:
# MCF7 [1] = test: Up-regulation of progesterone receptor gene expression in human MCF7 cells at 10 uM after 24 hrs by RT-PCR analysis; type: functional, cell-based
# In short: (§1)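 MCF-7 cells were treated 24 h with compounds at 10 µM. Steady-state mRNA levels were quantified by qPCR, with constitutive human β-actin mRNA as internal control, relative to untreated control.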
# MCF7 [2] = test: Up-regulation of pS2 gene expression in human MCF7 cells at 10 uM after 24 hrs by RT-PCR analysis; type: functional, cell-based; in short: as §1
# MCF7 [3] = test: Down-regulation of ERalpha mRNA expression in human MCF7 cells at 10 uM after 24 hrs by RT-PCR analysis; type: functional, cell-based; in short: as §1
# MCF7 [4] = test: Down-regulation of ERalpha mRNA expression in human MCF7 cells at 10 uM after 24 hrs by SDS PAGE and immunoblot analysis; type: functional, cell-based; details: in the assay text read “protein” for “mRNA”
# In short: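 MCF-7 cells were treated 24 h with 10 µM compounds, with 10 nM E2 as reference. Total protein extracts were run on SDS–PAGE and immunoblotted with anti-ER-α and anti-β-actin antibodies. ER-α protein was compared with control.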
# Estrogen receptor [5] = biological target: T1, Estrogen receptor (Homo sapiens, UniProt P03372); test: Displacement of [3H]17-beta-estradiol from human recombinant full length ERalpha
# T1 sequence (P03372 whole entry): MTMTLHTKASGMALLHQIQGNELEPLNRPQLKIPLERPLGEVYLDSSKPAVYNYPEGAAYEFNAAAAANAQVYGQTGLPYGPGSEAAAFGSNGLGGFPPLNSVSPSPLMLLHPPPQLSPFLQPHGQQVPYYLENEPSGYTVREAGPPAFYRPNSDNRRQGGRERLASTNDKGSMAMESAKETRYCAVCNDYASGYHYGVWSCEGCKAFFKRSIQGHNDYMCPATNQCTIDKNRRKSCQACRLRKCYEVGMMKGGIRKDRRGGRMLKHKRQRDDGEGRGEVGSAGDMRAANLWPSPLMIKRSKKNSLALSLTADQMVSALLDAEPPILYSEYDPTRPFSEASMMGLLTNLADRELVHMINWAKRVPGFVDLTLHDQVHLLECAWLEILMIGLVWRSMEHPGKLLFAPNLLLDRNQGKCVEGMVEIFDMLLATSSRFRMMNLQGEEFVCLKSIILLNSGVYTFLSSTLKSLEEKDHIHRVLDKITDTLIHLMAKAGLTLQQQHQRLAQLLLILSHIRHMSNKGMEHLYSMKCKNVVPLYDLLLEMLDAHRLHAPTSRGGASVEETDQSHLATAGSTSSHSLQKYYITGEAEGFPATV
# In short: (§2)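 Competitive ligand-binding assay with recombinant human ER-α or ER-β. Test compounds displace the labelled estrogen ligand, and IC50 is derived from the displacement curves.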
# Estrogen receptor beta [6] = biological target: T2, Estrogen receptor beta (Homo sapiens, UniProt Q92731); test: Displacement of [3H]17-beta-estradiol from human recombinant full length ERbeta; in short: as §2
# [7] = biological target: T3, Estrogen receptor (Homo sapiens) (UniProt P03372); test: Displacement of [3H]17-beta-estradiol from human recombinant full length ERalpha relative to estradiol
# T3 sequence (whole entry): T1 sequence (P03372 whole entry)
# In short: (§3)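 Relative binding affinity is taken from the competitive binding IC50s against recombinant human ER-α or ER-β. RBA = 100 × IC50(E2)/IC50(compound).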
# Estrogen receptor beta [8] = biological target: T2, Estrogen receptor beta; test: Displacement of [3H]17-beta-estradiol from human recombinant full length ERbeta relative to estradiol; in short: as §3
# Homo sapiens = species on record: Homo sapiens; test: Selectivity ratio of IC50 for human recombinant full length ERbeta to IC50 for human recombinant full length ERalpha
# Estrogen receptor beta [9] = biological target: T2, Estrogen receptor beta; test: Transactivation of human recombinant ERbeta expressed in african green monkey CV1 cells co-expressing ERE-Luc after 24 hrs by luciferase reporter gene assay; type: cell-based, CV-1
# In short: (§4)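 CV-1 cells were transfected with an ERE-Luc reporter plus a hER-α or hER-β expression vector. Cells were incubated 24 h with compounds, then lysed, and luciferase expression was measured. Data are mean ± SD (n = 3), and EC50 comes from the dose-response.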
# [10] = biological target: T3, Estrogen receptor (Homo sapiens); test: Transactivation of human recombinant ERalpha expressed in african green monkey CV1 cells co-expressing ERE-Luc after 24 hrs by luciferase reporter gene assay in presence of ER antagonist ICI 182780; type: functional, cell-based; details: CV-1
# Estrogen receptor [11] = biological target: T1, Estrogen receptor; test: Transactivation of human recombinant ERalpha expressed in african green monkey CV1 cells co-expressing ERE-Luc after 24 hrs by luciferase reporter gene assay; type: cell-based, CV-1; in short: as §4
# T2 sequence (Q92731 whole entry): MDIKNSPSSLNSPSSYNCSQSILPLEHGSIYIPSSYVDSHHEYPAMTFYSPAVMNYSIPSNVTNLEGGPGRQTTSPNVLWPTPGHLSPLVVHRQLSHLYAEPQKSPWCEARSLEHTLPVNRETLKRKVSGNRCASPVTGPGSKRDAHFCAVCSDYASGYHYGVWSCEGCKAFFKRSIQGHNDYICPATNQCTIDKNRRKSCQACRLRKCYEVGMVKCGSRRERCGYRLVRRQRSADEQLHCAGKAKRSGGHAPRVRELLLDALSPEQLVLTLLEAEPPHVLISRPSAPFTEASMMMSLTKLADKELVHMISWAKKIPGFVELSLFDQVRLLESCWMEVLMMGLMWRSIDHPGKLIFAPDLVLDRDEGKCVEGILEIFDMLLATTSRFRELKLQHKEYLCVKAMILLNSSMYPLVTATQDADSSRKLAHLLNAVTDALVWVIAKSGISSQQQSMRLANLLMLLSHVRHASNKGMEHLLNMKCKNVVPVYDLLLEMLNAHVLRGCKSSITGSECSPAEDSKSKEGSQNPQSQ
IC50 (Estrogen receptor [5]) [µM],IC50 (Estrogen receptor beta [6]) [µM],RBA [7] [%],RBA (Estrogen receptor beta [8]) [%],Ratio IC50 (Homo sapiens),EC50 (Estrogen receptor beta [9]; cv-1),EC50 (Estrogen receptor beta [9]; read-out: EC50) [µM],Activity [10],EC50 (Estrogen receptor [11]; cv-1),EC50 (Estrogen receptor [11]; read-out: EC50) [µM],SMILES,Activity (MCF7 [1]),Activity (MCF7 [2]),Activity (MCF7 [3]),Activity (MCF7 [4])
151,96,0.004,0.007,1.75,,,,,,CC(C)=CCc1c([C@H]2CCc3ccc(O)cc3O2)cc(O)c(O)c1CC=C(C)C,Active,Active,Active,Active
8.1,1.8,0.069,0.394,5.71,Dose-dependent effect,0.53,inactive,Dose-dependent effect,1.59,COc1ccc(CCCc2ccc(O)cc2)c(O)c1 [BROUSSONIN A],Active,Active,Active,Active
57.2,41.7,0.01,0.017,1.7,,,,,,CC(C)=CCc1c([C@H]2CCc3ccc(O)cc3O2)ccc(O)c1O [KAZINOL U],Active,Active,Active,Active
26.2,14.7,0.021,0.048,2.29,,,,,,Oc1ccc([C@H]2CCc3ccc(O)cc3O2)cc1 [TUPICHINOL C],Active,Active,Active,Active
